Reference: ChEMBL document CHEMBL3621182, “Adenosine analogs as inhibitors of tyrosyl-tRNA synthetase: Design, synthesis and antibacterial evaluation” (Bioorg Med Chem, 2015)
In brackets after ≈: the same amount, converted by molar mass.

System: not listed separately
Assay: Inhibition of Staphylococcus aureus tyrosyl-tRNA synthetase expressed in Escherichia coli assessed as reduction in tRNA aminoacylation pre-incubated for 10 mins before addition of Escherichia coli MRE600 tRNA and L-tyrosine
Summary of the method: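 Tritiated tyrosine aminoacylation at 37°C. Mix (final): 100 mM Tris/Cl pH 7.9, 50 mM KCl, 16 mM MgCl2, 5 mM ATP, 3 mM DTT, 4 mg/ml E. coli MRE600 tRNA, 10 µM L-tyrosine including 0.3 µM L-[ring-3,5-3H]tyrosine. TyrRS (0.2 nM) preincubated 10 min at room temperature with a range of inhibitor concentrations. TCA precipitation onto filters, scintillation counting. Linear rates, under 50% tRNA acylation; IC50 at half activity.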

IC50	SMILES
> 100 µM	CCCCCCCCCC(=O)OC[C@H]1O[C@@H](n2cnc3c(N)ncnc32)[C@H](O)[C@@H]1O
0.8 µM	Nc1ncnc2c1ncn2[C@@H]1O[C@H](COC(=O)Cc2cccc(F)c2)[C@@H](O)[C@H]1O
44 µM	CC1(C)O[C@@H]2[C@H](O1)[C@@H](COC(=O)Cc1ccccc1F)O[C@H]2n1cnc2c(N)ncnc21
9.6 µM	CC1(C)O[C@@H]2[C@H](O1)[C@@H](COC(=O)Cc1cccc(O)c1)O[C@H]2n1cnc2c(N)ncnc21
> 100 µM	COc1ccc(CC(=O)OC[C@H]2O[C@@H](n3cnc4c(N)ncnc43)[C@@H]3OC(C)(C)O[C@@H]32)cc1OC

More lines, now with the values behind:

SMILES	IC50
Nc1ncnc2c1ncn2[C@@H]1O[C@H](COC(=O)Cc2ccc(O)cc2)[C@@H](O)[C@H]1O	23 µM
Nc1ncnc2c1ncn2[C@@H]1O[C@H](COC(=O)Cc2ccccc2F)[C@@H](O)[C@H]1O	40 µM
Nc1ncnc2c1ncn2[C@@H]1O[C@H](COC(=O)Cc2cccc(Br)c2)[C@@H](O)[C@H]1O	3.3 µM
Nc1ncnc2c1ncn2[C@@H]1O[C@H](COC(=O)c2ccc(Br)cc2)[C@@H](O)[C@H]1O	62 µM
Cc1ccc(CC(=O)OC[C@H]2O[C@@H](n3cnc4c(N)ncnc43)[C@H](O)[C@@H]2O)cc1	15 µM
Nc1ncnc2c1ncn2[C@@H]1O[C@H](COC(=O)c2ccc(F)cc2)[C@@H](O)[C@H]1O	51 µM

System: Escherichia coli
Assay: Antimicrobial activity against Escherichia coli ATCC 8739 by MTT assay
Type: functional
Summary of the method: (§1)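 Broth microdilution in LB medium with MTT read-out. Compound stock 1000 µg/ml in DMSO, diluted serially with sterile medium (50% v/v DMSO in PBS). Inoculum about 10^5 cfu/mL, incubated at 37°C. Then 3 mg/mL MTT in PBS added, 4-5 h at room temperature. Dye extracted with 10% SDS containing 5% isopropanol and HCl for 8-10 h. Absorbance at 570 nm gives MIC50.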

MIC50	SMILES
> 100 µg/mL	CCCCCCCCCC(=O)OC[C@H]1O[C@@H](n2cnc3c(N)ncnc32)[C@H](O)[C@@H]1O
1.3 µg/mL (≈ 3.22 µM)	Nc1ncnc2c1ncn2[C@@H]1O[C@H](COC(=O)Cc2cccc(F)c2)[C@@H](O)[C@H]1O
25.7 µg/mL (≈ 58 µM)	CC1(C)O[C@@H]2[C@H](O1)[C@@H](COC(=O)Cc1ccccc1F)O[C@H]2n1cnc2c(N)ncnc21
18.9 µg/mL (≈ 42.8 µM)	CC1(C)O[C@@H]2[C@H](O1)[C@@H](COC(=O)Cc1cccc(O)c1)O[C@H]2n1cnc2c(N)ncnc21
47.3 µg/mL (≈ 97.4 µM)	COc1ccc(CC(=O)OC[C@H]2O[C@@H](n3cnc4c(N)ncnc43)[C@@H]3OC(C)(C)O[C@@H]32)cc1OC

Further lines, the compound ahead of its results:

SMILES	MIC50
Nc1ncnc2c1ncn2[C@@H]1O[C@H](COC(=O)Cc2ccc(O)cc2)[C@@H](O)[C@H]1O	9.8 µg/mL (≈ 24.4 µM)
Nc1ncnc2c1ncn2[C@@H]1O[C@H](COC(=O)Cc2ccccc2F)[C@@H](O)[C@H]1O	23.6 µg/mL (≈ 58.5 µM)
Nc1ncnc2c1ncn2[C@@H]1O[C@H](COC(=O)Cc2cccc(Br)c2)[C@@H](O)[C@H]1O	38.1 µg/mL (≈ 82.1 µM)
Nc1ncnc2c1ncn2[C@@H]1O[C@H](COC(=O)c2ccc(Br)cc2)[C@@H](O)[C@H]1O	10.1 µg/mL (≈ 22.4 µM)
Cc1ccc(CC(=O)OC[C@H]2O[C@@H](n3cnc4c(N)ncnc43)[C@H](O)[C@@H]2O)cc1	16.4 µg/mL (≈ 41.1 µM)
Nc1ncnc2c1ncn2[C@@H]1O[C@H](COC(=O)c2ccc(F)cc2)[C@@H](O)[C@H]1O	24.8 µg/mL (≈ 63.7 µM)

System: Staphylococcus aureus
Assay: Antimicrobial activity against Staphylococcus aureus ATCC 6538 by MTT assay
Type: functional
Summary of the method: as §1

MIC50	SMILES
> 100 µg/mL	CCCCCCCCCC(=O)OC[C@H]1O[C@@H](n2cnc3c(N)ncnc32)[C@H](O)[C@@H]1O
9.2 µg/mL (≈ 22.8 µM)	Nc1ncnc2c1ncn2[C@@H]1O[C@H](COC(=O)Cc2cccc(F)c2)[C@@H](O)[C@H]1O
> 100 µg/mL	CC1(C)O[C@@H]2[C@H](O1)[C@@H](COC(=O)Cc1ccccc1F)O[C@H]2n1cnc2c(N)ncnc21
> 100 µg/mL	CC1(C)O[C@@H]2[C@H](O1)[C@@H](COC(=O)Cc1cccc(O)c1)O[C@H]2n1cnc2c(N)ncnc21
> 100 µg/mL	COc1ccc(CC(=O)OC[C@H]2O[C@@H](n3cnc4c(N)ncnc43)[C@@H]3OC(C)(C)O[C@@H]32)cc1OC

The next lines start with the compound.

SMILES	MIC50
Nc1ncnc2c1ncn2[C@@H]1O[C@H](COC(=O)Cc2ccc(O)cc2)[C@@H](O)[C@H]1O	44.3 µg/mL (≈ 110 µM)
Nc1ncnc2c1ncn2[C@@H]1O[C@H](COC(=O)Cc2ccccc2F)[C@@H](O)[C@H]1O	51.4 µg/mL (≈ 127 µM)
Nc1ncnc2c1ncn2[C@@H]1O[C@H](COC(=O)Cc2cccc(Br)c2)[C@@H](O)[C@H]1O	> 100 µg/mL
Nc1ncnc2c1ncn2[C@@H]1O[C@H](COC(=O)c2ccc(Br)cc2)[C@@H](O)[C@H]1O	> 100 µg/mL
Cc1ccc(CC(=O)OC[C@H]2O[C@@H](n3cnc4c(N)ncnc43)[C@H](O)[C@@H]2O)cc1	47.4 µg/mL (≈ 119 µM)
Nc1ncnc2c1ncn2[C@@H]1O[C@H](COC(=O)c2ccc(F)cc2)[C@@H](O)[C@H]1O	> 100 µg/mL

System: Pseudomonas aeruginosa
Assay: Antimicrobial activity against Pseudomonas aeruginosa ATCC 9027 by MTT assay
Type: functional
Summary of the method: as §1

MIC50	SMILES
> 100 µg/mL	CCCCCCCCCC(=O)OC[C@H]1O[C@@H](n2cnc3c(N)ncnc32)[C@H](O)[C@@H]1O
0.08 µg/mL (≈ 0.198 µM)	Nc1ncnc2c1ncn2[C@@H]1O[C@H](COC(=O)Cc2cccc(F)c2)[C@@H](O)[C@H]1O
25.5 µg/mL (≈ 57.5 µM)	CC1(C)O[C@@H]2[C@H](O1)[C@@H](COC(=O)Cc1ccccc1F)O[C@H]2n1cnc2c(N)ncnc21
25.9 µg/mL (≈ 58.7 µM)	CC1(C)O[C@@H]2[C@H](O1)[C@@H](COC(=O)Cc1cccc(O)c1)O[C@H]2n1cnc2c(N)ncnc21
30.1 µg/mL (≈ 62 µM)	COc1ccc(CC(=O)OC[C@H]2O[C@@H](n3cnc4c(N)ncnc43)[C@@H]3OC(C)(C)O[C@@H]32)cc1OC

Second part, the compound before the results:

SMILES	MIC50
Nc1ncnc2c1ncn2[C@@H]1O[C@H](COC(=O)Cc2ccc(O)cc2)[C@@H](O)[C@H]1O	25.9 µg/mL (≈ 64.5 µM)
Nc1ncnc2c1ncn2[C@@H]1O[C@H](COC(=O)Cc2ccccc2F)[C@@H](O)[C@H]1O	35.8 µg/mL (≈ 88.8 µM)
Nc1ncnc2c1ncn2[C@@H]1O[C@H](COC(=O)Cc2cccc(Br)c2)[C@@H](O)[C@H]1O	27.4 µg/mL (≈ 59 µM)
Nc1ncnc2c1ncn2[C@@H]1O[C@H](COC(=O)c2ccc(Br)cc2)[C@@H](O)[C@H]1O	22.7 µg/mL (≈ 50.4 µM)
Cc1ccc(CC(=O)OC[C@H]2O[C@@H](n3cnc4c(N)ncnc43)[C@H](O)[C@@H]2O)cc1	11.8 µg/mL (≈ 29.5 µM)
Nc1ncnc2c1ncn2[C@@H]1O[C@H](COC(=O)c2ccc(F)cc2)[C@@H](O)[C@H]1O	11.2 µg/mL (≈ 28.8 µM)
